Bioassay records (PubChem BioAssay)
An excerpt weighted towards active compounds, which were near 0.6% of everything screened.
TNAP inh hi DEA: human TNAP enzyme inhibitors, primary screen, biochemical, luminescent, high phosphate acceptor level, uHTS; purified TNAP, CDP-star luminescence, 1 M DEA; AID 1135, 2008; hit rate 0.03% among 200,000; inhibition, % at 20 µM; Alkaline phosphatase, tissue-nonspecific isozyme (Homo sapiens), P05186;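 active = over 50% inhibition of tissue-nonspecific alkaline phosphatase at 20 µM in the single-dose screen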
Target sequence (P05186 whole entry, looked up): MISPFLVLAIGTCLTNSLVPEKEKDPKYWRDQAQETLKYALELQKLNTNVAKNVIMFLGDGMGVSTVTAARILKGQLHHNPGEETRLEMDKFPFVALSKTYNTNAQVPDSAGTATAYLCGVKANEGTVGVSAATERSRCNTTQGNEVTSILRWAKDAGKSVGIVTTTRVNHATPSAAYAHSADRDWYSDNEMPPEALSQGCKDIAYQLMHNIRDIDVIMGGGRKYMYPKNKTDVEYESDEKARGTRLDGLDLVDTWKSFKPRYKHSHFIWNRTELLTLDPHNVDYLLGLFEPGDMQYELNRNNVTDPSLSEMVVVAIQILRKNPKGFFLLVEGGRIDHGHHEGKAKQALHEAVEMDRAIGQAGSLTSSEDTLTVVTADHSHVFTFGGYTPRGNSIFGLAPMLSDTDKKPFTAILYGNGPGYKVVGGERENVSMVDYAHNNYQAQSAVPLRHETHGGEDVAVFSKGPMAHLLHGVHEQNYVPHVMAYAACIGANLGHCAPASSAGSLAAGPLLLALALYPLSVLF
PMI act satM6P: human PMI activators, high substrate, primary screen, biochemical, fluorescence intensity, near-saturating mannose 6-phosphate; Mannose-6-phosphate isomerase (Homo sapiens), P34949; coupled PMI enzyme assay, resazurin fluorescence, 20 min; stronger effect = higher value; 1 = untreated enzyme, 0 = substrate-free blank; activation factor at 20 µM; hit rate 0.34% among 190,000;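 active = activation factor of 2 or more at 20 µM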
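Technique: Diaphorase-driven resazurin-to-resorufin fluorescence, excitation 544, emission 590 nm | Assay system: Human PMI in coupled enzyme assay | Times: Enzyme reaction with compound 20 min at room temperature | Medium: HEPES-buffered pH 7.4 with magnesium and detergent | Reagent: Mannose-6-phosphate 1.0 mM (near-saturating) plus 0.22 mM NADP+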
PMI act: activators of human PMI, primary screen, biochemical, fluorescence intensity, near-Km mannose 6-phosphate; Mannose-6-phosphate isomerase (Homo sapiens), P34949; purified human PMI, coupled resazurin fluorescence, 20 min; stronger effect = higher value; 1 = vehicle control, 0 substrate-free wells; activation factor at 20 µM; hit rate 0.005% among 190,000; AID 1214, 2008;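 active = activation factor of 2 or more at 20 µM, relative to plate controls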
TNAP act hi DEA: TNAP activators at high phosphate acceptor level, primary screen, biochemical, luminescence, uHTS | Alkaline phosphatase, tissue-nonspecific isozyme (Homo sapiens), P05186 | activation factor at 20 µM | 200,000 tested, under 10 active | purified TNAP, CDP-star luminescence, 1 M DEA, 30 min; stronger effect = higher value; 0 = EDTA background, 1 = DMSO-only activity | AID 1136, 2008;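 active = activation factor at least 2 at 20 µM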
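Control set: EDTA negative control, DMSO positive control / Assay system: human TNAP / Quantity: TNAP 1/800 final / Evaluation: TNAP activation factor scaled between EDTA and DMSO control wells / Measured by: luminescent substrate turnover signal / Compound dosing: one dose, 20 µM / Times: 30 min enzyme reaction at room temperature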
TNAP inh noacc: human TNAP enzyme inhibitors, primary screen, biochemical, luminescent, no phosphate acceptor, uHTS; purified TNAP, CDP-star luminescence, 30 min; hit rate 0.26% among 200,000; AID 1012, 2008; inhibition, % at 20 µM; Alkaline phosphatase, tissue-nonspecific isozyme (Homo sapiens), P05186;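 active = tissue-nonspecific alkaline phosphatase inhibition above about 50% at 20 µM in the single-dose screen, limit read from the data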
Numbers stand for hits; n = inactive.

SMILES	TNAP inh hi DEA	PMI act satM6P	PMI act	TNAP act hi DEA	TNAP inh noacc
CCOC(=O)c1cc(NC(=O)c2ccc(C)cc2)c(=O)oc1C(F)(F)F	n	2.6	n	n	n
O=C(NNC(=O)c1ccc2ccccc2c1O)c1ccccc1Cl	n	n	n	n	65.2
O=c1[nH]c(C(Cl)Cl)nc2sc3c(c12)CCN(Cc1ccccc1)C3	n	2.6	n	n	n
CC1CCCN(C(=O)CSc2nc3ncccc3[nH]2)C1 (configuration not stated)	n	n	n	n	53
CCC(C)NS(=O)(=O)c1ccc(NC(=O)Cc2ccc(OC)cc2)cc1 (configuration not stated)	n	n	n	n	n
Cn1c(=O)c2c(nc(CN3CCc4ccccc4C3)n2CCCO)n(C)c1=O	n	2.2	n	n	n
CCN(CC)c1ccc(/C=C2\CCC(/C=C(\C#N)C(=O)Nc3ccccc3F)=C2N2CCOCC2)cc1	n	n	n	n	53
CS(=O)(=O)c1nsc2nc(=O)c(/C=C3\C=Nc4ccccc43)c(N)n12	n	n	n	n	n
O=C(COc1ccc(-n2ccnc2)cc1)Nc1cccc(Cl)c1	n	n	n	n	n
Cc1[nH]c(=O)c(C#N)c2c1CCCC2	n	n	n	n	n
CCS(=O)(=O)n1nc(-c2ccco2)nc1SC	n	n	n	n	n
CC(=O)N1CCc2ccccc2C1CC(=O)O (configuration not stated)	n	n	n	n	n
N#Cc1cc2cc3c(cc2nc1N1CCOCC1)OCO3	n	2.1	n	n	n
Cc1ccccc1-c1cc2c(nn1)-c1ccccc1C2=O	n	2.5	2	n	n
Oc1ccccc1-c1cc(-c2ccc3c(c2)OCCO3)n[nH]1	n	n	n	n	n
O=C(CCC(=O)N/N=C/c1cc(Cl)cc(Cl)c1O)NCc1ccccc1	n	n	n	n	n
COc1cc2[nH]c(=S)nc(NC3CCCC3)c2cc1OC	n	2.5	n	n	n
COc1cccc(C(=O)C2=NN(C(C)=O)CC2c2ccco2)c1 (configuration not stated)	n	n	n	n	n
CC(C)CCNC(=O)c1ccc(-c2ccccc2)cc1	n	n	n	n	n
Cc1oc(=O)c(NC(=O)c2ccccc2)cc1C(=O)c1ccccc1	n	n	n	n	n
O=C(NC(=S)Nc1nc(-c2ccc(Br)cc2)cs1)c1cccnc1	n	2.5	n	n	n
S=C1NC2(CCCC2)Nc2ccccc21	n	2.3	n	n	n
CCOc1ccc(CCNC(=O)CSc2nn(-c3ccc(C)c(Cl)c3)c(=S)s2)cc1OCC	n	n	n	n	n
CCOC(=O)C1=NN(C(=O)COc2ccccc2)C(O)(c2ccc(Br)cc2)C1 (configuration not stated)	n	n	n	n	51
CCOc1cc(/C=N/Nc2cccc(C(=O)O)c2)ccc1OCC(=O)N1CCCCC1	n	2.3	n	n	n
SMILES	TNAP inh hi DEA	PMI act satM6P	PMI act	TNAP act hi DEA	TNAP inh noacc
Cc1ccc(S(=O)(=O)N2CCOCC(=O)NCCOCCNC(=O)COCC2)cc1	n	n	n	n	n
C=CCNC(=S)NNC(=O)c1cc(O)ccc1O	n	n	n	n	68
O=C(Nc1ccc(Cl)cc1)[C@@H]1[C@@H]2C(=O)N(c3ccc4ccccc4c3)C(=O)[C@@H]2[C@H]2C=CC=NN21	n	2	n	n	n
Cn1c(=O)c2cn3c(c2n(C)c1=O)C(c1ccccc1)CC(c1ccccc1)=N3 (configuration not stated)	n	2	n	n	n
Oc1oc(C=Nc2ccc(F)cc2F)c2ccccc12	n	2.3	n	n	n
CC(On1c(-c2ccccc2)nc2ccc(Cl)cc21)C(=O)O (configuration not stated)	n	n	n	n	n
Cc1sc(N/N=C/c2cc([N+](=O)[O-])ccc2O)nc1-c1ccccc1	n	n	n	n	n
CSc1n[nH]c(/N=C/c2oc(O)c3ccccc23)n1	n	n	n	n	n
Cc1ccc(-c2cc(C(=O)N/N=C/c3cccnc3)n[nH]2)o1	n	n	n	n	71
O=C1CCCC/C1=N\Nc1ccc(OCc2ccccc2)cc1	n	2.5	n	n	n
CCN(Cc1ccccc1)c1ccc(/C=N/NS(=O)(=O)c2cccc([N+](=O)[O-])c2)cc1	n	2	n	n	n
Cn1c(NC(=O)c2cccnc2)nc2ccccc21	n	n	n	n	69
Nc1n[nH]c(-c2ccc(Br)cc2)c1Cl	n	n	n	n	81
COC(=O)NC(=S)N1CCOCC1	n	n	n	n	n
CCCc1c(C)nc2ccccc2c1SCCC#N	n	2.3	n	n	n
N=C(N)SCc1ccccn1	n	n	n	n	51
COC(=O)CCN1CCN(S(=O)(=O)c2ccccc2Br)CC1	n	n	n	n	n
Oc1ccc(N=Cc2ccc(O)c(O)c2)cc1	n	n	n	n	n
COCCCNC(=S)NCCCNc1nc2cc(C)cc(C)c2cc1C#N	n	2.5	n	n	n
COc1ccc(C(=O)Nc2n[nH]c(-c3ccncc3)n2)cc1	n	n	n	n	91.8
CC(C)Cc1nn2c(N)c(/C=C3\C=Nc4ccccc43)c(=O)nc2s1	n	n	n	n	83
CCN(CC)C(=O)CSc1nc2ncccc2[nH]1	n	n	n	n	n
O=C(c1ccc(-n2cccc2)cc1)N1CCCCC1	n	n	n	n	n
CC(C(=O)NC(C)(C)C)N(Cc1cccs1)C(=O)CCN1CCc2ccccc21 (configuration not stated)	n	n	n	n	n
CCOC(=O)c1ccc(N/N=C/c2cc(Br)cc([N+](=O)[O-])c2O)cc1	56	n	n	n	n
O=S(=O)(c1ccc(OCC(O)CNC23CC4CC(CC(C4)C2)C3)c(Cl)c1)N1CCOCC1 (configuration not stated)	n	n	n	n	n
COc1cc(C(c2c(C)[nH][nH]c2=O)c2c(C)[nH][nH]c2=O)ccc1OS(=O)(=O)c1ccc(C)cc1	51	n	n	n	n
COc1ccc(N=C(NN)c2ccc3ccccc3n2)cc1	n	2.3	n	n	n
COc1ccc2c(c1)CCc1c-2n[nH]c1C(=O)O	n	n	n	n	86
CCOC(=O)N1CCC(=NNc2ccnc3cc(Cl)ccc23)CC1	n	n	n	n	n
